# Assay results taken from publication PMC4615699 (Cell, 2015).
# pIC50: −log10 of the molar value.
# Key:
# PTGS1 = PTGS1 (Mus musculus, UniProt P22437); test: In situ competitive SILAC profiling of A-DA labeling, PTGS1 in Neuro2a cells; format: cell-based; details: drug 25 μM, A-DA 5 μM, 30 min
# NUCB1 [1] = target: T1, NUCB1 (Homo sapiens, UniProt Q02818); format: binding; details: AEA-DA 5.0 μM; lipids 20×
# T1 sequence (Q02818 27-461): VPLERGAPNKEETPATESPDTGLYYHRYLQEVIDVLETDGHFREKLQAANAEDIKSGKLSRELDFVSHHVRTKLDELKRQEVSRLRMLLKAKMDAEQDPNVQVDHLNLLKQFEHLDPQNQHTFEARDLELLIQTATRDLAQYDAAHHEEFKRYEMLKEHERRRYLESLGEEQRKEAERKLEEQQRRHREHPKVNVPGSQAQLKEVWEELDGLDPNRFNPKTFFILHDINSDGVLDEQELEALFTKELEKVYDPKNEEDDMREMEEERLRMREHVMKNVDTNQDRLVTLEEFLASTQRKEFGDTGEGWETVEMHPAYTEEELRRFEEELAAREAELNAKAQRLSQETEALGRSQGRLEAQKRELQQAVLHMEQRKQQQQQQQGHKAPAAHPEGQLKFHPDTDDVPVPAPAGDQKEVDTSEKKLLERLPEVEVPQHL
# Outline: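 Performed in vitro in lysates of NUCB1-transfected HEK293T cells, with AEA-DA probe and lipid competitors. Labeled proteomes (1.0 mg/mL) were CuAAC-conjugated to rhodamine-azide for 1 h at room temperature, quenched in SDS loading buffer, separated on 10% SDS-PAGE and detected by in-gel fluorescence.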
# [2] = target: T2, recombinant, purified human NUCB1 (hNUCB1) (Homo sapiens, UniProt Q02818); test: NUCB1 FluoPol assay with Fl-AEA probe; format: binding; details: for suppression of the NUCB1-FluoPol signal by lipids: concentration-dependent
# T2 sequence (Q02818 27-461): T1 sequence (Q02818 27-461)
# Outline: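 Fluorescence polarization readout using purified recombinant human NUCB1 and fluorescent arachidonoyl probe Fl-AEA. Lipid competitors were titrated for concentration-dependent loss of polarization signal. Mean ± SD from at least three independent experiments.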
# NENF = NENF (Homo sapiens, UniProt Q9UMX5); format: binding; details: competitors 1–100 μM; NENF-transfected HEK293T lysates
# Chain of NENF (Q9UMX5 32-172, species assumed): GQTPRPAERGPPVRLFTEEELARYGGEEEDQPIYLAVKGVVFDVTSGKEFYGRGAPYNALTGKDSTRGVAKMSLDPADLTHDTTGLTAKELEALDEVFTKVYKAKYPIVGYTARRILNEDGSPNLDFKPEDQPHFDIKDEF
# PTGR2 = PTGR2 (Mus musculus, UniProt Q8VDQ1); test: In situ AEA-DA competition with lipid competitor AEA, PTGR2; format: cell-based; details: competitor 200 μM
# Chain of PTGR2 (Q8VDQ1 whole entry): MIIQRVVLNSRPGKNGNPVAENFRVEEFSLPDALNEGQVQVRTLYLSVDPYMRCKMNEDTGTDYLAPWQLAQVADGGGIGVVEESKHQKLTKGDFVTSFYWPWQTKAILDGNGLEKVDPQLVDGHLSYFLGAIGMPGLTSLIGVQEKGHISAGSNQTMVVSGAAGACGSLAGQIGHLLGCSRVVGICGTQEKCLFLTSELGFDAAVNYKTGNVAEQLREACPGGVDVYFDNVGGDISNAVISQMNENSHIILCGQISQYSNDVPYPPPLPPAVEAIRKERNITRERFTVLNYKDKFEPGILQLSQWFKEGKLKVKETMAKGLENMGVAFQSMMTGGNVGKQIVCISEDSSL
# DHRS1 = DHRS1 (Mus musculus, UniProt Q99L04); test: In situ AEA-DA competition with lipid competitor AEA, DHRS1; format: cell-based; details: competitor 200 μM
# Chain of DHRS1 (Q99L04 whole entry): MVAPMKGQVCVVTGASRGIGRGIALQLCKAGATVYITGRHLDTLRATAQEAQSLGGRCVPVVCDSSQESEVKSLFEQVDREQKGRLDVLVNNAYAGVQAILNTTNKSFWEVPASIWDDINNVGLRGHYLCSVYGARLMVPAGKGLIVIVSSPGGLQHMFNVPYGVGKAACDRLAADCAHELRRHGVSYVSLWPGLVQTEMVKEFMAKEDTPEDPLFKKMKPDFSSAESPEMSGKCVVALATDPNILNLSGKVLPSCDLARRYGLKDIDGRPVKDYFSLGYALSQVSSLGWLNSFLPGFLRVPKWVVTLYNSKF
# NAMPT = NAMPT (Mus musculus, UniProt Q99KQ4); details: 25 μM, AEA-DA 5 μM, Neuro2a
# ABCB1B = ABCB1B (Mus musculus, UniProt P06795); test: In situ drug profiling with lipid probes, ABCB1B in Neuro2a cells; format: cell-based
# Chain of ABCB1B (P06795 whole entry): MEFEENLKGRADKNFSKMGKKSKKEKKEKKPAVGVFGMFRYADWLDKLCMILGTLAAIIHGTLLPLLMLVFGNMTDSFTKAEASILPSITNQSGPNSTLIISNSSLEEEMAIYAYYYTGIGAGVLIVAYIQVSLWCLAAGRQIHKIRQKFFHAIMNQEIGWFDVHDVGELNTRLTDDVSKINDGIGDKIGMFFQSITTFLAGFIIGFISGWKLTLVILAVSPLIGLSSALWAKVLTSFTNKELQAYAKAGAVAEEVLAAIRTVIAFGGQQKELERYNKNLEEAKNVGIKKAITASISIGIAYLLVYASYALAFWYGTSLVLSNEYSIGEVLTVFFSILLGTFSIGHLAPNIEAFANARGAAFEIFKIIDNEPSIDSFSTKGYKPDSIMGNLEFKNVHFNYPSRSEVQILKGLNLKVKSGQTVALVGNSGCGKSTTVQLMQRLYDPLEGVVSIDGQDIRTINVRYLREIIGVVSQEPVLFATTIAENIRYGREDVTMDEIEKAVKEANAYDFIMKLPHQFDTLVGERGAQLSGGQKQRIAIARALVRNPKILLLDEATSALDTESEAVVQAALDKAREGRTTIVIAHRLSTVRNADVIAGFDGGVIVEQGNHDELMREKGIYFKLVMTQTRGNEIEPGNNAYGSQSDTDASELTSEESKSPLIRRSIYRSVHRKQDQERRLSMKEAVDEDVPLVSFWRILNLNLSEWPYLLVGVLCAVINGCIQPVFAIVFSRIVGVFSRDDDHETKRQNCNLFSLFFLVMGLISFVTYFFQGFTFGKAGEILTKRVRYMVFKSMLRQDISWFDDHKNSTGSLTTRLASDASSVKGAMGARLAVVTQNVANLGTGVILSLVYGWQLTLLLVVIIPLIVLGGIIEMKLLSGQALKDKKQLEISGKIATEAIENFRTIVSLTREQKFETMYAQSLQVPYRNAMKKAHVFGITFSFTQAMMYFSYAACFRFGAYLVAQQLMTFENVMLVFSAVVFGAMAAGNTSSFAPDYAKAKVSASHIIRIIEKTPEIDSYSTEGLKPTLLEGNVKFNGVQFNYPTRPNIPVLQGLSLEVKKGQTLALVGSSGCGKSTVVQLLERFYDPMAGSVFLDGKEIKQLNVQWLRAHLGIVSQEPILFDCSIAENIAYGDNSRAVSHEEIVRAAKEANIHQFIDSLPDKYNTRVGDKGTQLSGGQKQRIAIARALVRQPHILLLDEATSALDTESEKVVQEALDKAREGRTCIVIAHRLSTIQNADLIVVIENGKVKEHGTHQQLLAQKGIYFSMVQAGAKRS
# [3] = system: A549 cells treated with PMA; test: PMA-stimulated prostaglandin production in A549 cells; format: cell-based, human
# [4] = target: endogenous FAAH in Neuro2a lysates (Mus musculus, UniProt O08914); test: Inhibition of endogenous FAAH in Neuro2a lysates; format: biochemical; details: read-out: IC50 against endogenous FAAH in Neuro2a lysates
# Chain of endogenous FAAH in Neuro2a lysates (O08914 whole entry): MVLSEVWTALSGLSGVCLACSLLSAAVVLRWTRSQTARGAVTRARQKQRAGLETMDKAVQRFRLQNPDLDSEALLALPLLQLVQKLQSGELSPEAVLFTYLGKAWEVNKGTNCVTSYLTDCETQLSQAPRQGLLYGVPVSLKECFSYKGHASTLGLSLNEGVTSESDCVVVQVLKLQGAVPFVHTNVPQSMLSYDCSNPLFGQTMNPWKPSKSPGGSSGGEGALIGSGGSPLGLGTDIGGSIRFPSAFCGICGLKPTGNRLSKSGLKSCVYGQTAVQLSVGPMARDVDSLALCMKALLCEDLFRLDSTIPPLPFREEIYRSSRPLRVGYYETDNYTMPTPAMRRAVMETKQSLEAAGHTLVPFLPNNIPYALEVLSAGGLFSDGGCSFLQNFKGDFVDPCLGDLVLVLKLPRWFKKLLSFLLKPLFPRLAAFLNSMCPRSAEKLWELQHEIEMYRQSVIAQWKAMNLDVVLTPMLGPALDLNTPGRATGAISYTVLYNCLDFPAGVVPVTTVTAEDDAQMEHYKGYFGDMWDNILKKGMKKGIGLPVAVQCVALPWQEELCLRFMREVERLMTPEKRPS
# NUCB1 [5] = target: T3, NUCB1 (Mus musculus, UniProt Q02819); format: cell-based; details: Neuro2a cells; for reductions in lipid probe enrichment of NUCB1: 25 μM
# T3 sequence (Q02819 26-459): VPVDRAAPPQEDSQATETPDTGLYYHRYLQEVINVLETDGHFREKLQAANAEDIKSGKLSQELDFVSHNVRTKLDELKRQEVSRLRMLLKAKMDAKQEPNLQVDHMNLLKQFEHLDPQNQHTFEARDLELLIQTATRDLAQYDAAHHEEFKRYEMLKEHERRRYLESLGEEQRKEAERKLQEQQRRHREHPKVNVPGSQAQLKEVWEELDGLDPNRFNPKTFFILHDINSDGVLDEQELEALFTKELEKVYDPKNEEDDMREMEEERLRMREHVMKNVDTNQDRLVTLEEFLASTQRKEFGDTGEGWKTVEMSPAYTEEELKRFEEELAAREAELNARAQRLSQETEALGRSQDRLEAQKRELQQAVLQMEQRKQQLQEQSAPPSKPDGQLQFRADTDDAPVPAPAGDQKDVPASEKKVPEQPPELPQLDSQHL
# Neuro2a cells [6] = test: Targeted metabolite; format: cell-based, mouse; details: for elevations in NAEs (targeted MRM): 10 μM, 6 h
# Outline: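 Neuro2a cells were treated with test compound (10 μM) or DMSO for 6 h. Fatty acid amides (NAEs, NATs) were quantified by targeted MRM mass spectrometry. Mean ± SEM, n = 3-4 per group, compared against DMSO-treated cells.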
# [7] = system: purified recombinant FAAH; test: Inhibition of purified recombinant FAAH; format: biochemical; details: read-out: IC50 against purified recombinant FAAH
# NUCB1 [8] = target: T1, NUCB1; format: binding; details: read-out: IC50, blockade of AEA-DA probe labeling of NUCB1; AEA-DA 5 μM; NUCB1 0.25 μM in HEK293T lysates 0.75 mg/mL
# [9] = system: PMA-stimulated A549 cells; test: Conversion of exogenous AEA to PGF2α-EA in PMA-stimulated A549 cells; format: cell-based, human; details: AEA 20 μM, 30 min; MJN228, KML110 5 and 25 μM; others 25 μM
# Outline: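 A549 cells stimulated with PMA were treated with test compound or DMSO. Exogenous AEA (20 μM, 30 min) was then added and prostamide PGF2α-EA formation was measured. Mean ± SEM, n = 3-4 per group.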
# Neuro2a cells [10] = test: Untargeted LC-MS lipidomic analysis of compound-treated Neuro2a cells; format: cell-based, mouse; details: 10 μM, 6 h, P < 0.0001
# NUCB1 (aa 53-68) = NUCB1 (aa 53-68) (Mus musculus, UniProt Q02819); test: isoTOP-ABPP mapping of AEA-DA-labeled NUCB1 peptide in Neuro2a cells; format: cell-based; details: 50 μM compound, AEA-DA 50 μM
# Outline: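 Neuro2a cells were co-treated with AEA-DA (50 μM) and DMSO or test compound (50 μM), then UV-irradiated. Probe-labeled proteins were CuAAC-conjugated to TEV-cleavable azide-biotin tags, isotopically light for DMSO samples and heavy for compound samples. Probe-modified peptides were mapped by isoTOP-ABPP LC-MS/MS.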
# [11] = system: other AEA-DA-modified proteins; test: Gel-based AEA-DA labeling of other proteins in HEK293T cell lysates; format: binding, human
# TMEM97 = TMEM97 (Mus musculus, UniProt Q8VD00); test: In situ drug profiling with lipid probes, TMEM97; format: cell-based
# Chain of TMEM97 (Q8VD00 whole entry): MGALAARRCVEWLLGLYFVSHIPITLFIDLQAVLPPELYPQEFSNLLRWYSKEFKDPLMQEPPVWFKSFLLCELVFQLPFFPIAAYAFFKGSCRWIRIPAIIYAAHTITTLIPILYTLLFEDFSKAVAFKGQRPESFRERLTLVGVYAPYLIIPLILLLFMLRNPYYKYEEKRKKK
# LSS = LSS (Homo sapiens, UniProt P48449); test: In situ drug profiling with lipid probes, LSS; format: cell-based; details: 5 μM drug
# EBP = EBP (Mus musculus, UniProt P70245); test: In situ drug profiling with lipid probes, EBP; format: cell-based; details: 5 μM drug
# Chain of EBP (P70245 whole entry): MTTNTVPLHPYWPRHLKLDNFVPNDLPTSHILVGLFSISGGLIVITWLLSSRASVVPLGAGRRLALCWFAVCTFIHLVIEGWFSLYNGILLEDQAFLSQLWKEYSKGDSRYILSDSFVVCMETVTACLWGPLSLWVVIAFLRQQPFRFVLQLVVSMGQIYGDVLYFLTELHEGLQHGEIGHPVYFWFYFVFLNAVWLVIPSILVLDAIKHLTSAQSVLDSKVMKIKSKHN
# [12] = target: recombinantly expressed TMEM97 (Homo sapiens, UniProt Q5BJF2); format: cell-based; details: transfected HEK293T cells
# Chain of recombinantly expressed TMEM97 (Q5BJF2 whole entry): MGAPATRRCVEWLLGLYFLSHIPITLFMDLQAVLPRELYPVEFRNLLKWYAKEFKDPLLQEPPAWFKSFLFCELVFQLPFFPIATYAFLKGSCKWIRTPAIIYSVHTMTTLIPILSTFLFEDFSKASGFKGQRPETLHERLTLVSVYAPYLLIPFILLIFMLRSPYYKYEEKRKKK
# Outline: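 Transfected HEK293T cells (2.5 × 10^6 per 6-cm plate, grown 18-24 h) were washed in DPBS. They then received AEA-DA plus competitor or vehicle in serum-free media for 30 min at 37 °C, followed by 365 nm UV for 10 min at 4 °C. Lysates at 1.0 mg/mL were clicked to rhodamine-azide (TBTA, CuSO4, TCEP; 1 h, room temperature), resolved by 10% SDS-PAGE and read by in-gel fluorescence scanning.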
# ferrochelatase (FECH) = ferrochelatase (FECH) (Mus musculus, UniProt P22315); test: In situ drug profiling with lipid probes, FECH; format: cell-based
# Chain of ferrochelatase (FECH) (P22315 54-422): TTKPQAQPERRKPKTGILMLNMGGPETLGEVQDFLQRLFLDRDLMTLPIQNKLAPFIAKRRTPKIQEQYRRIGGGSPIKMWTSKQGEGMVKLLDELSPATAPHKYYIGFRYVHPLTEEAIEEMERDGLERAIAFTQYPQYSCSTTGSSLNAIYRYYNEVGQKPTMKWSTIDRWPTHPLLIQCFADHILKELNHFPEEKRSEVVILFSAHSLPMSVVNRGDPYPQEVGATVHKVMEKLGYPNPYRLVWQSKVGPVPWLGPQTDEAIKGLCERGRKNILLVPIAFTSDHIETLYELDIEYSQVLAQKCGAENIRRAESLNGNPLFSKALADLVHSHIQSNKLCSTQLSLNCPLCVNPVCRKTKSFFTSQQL
# [13] = target: aldose reductase-related protein 2 (AKR1B8) (Mus musculus, UniProt P45377); test: In situ competitive SILAC profiling of A-DA labeling, AKR1B8 in Neuro2a cells; format: cell-based; details: drug 25 μM, A-DA 5 μM
# PTGS2 = PTGS2 (Homo sapiens, UniProt P35354); details: drug 25 μM, A-DA 5 μM, 30 min, A549
# Chain of PTGS2 (P35354 18-604): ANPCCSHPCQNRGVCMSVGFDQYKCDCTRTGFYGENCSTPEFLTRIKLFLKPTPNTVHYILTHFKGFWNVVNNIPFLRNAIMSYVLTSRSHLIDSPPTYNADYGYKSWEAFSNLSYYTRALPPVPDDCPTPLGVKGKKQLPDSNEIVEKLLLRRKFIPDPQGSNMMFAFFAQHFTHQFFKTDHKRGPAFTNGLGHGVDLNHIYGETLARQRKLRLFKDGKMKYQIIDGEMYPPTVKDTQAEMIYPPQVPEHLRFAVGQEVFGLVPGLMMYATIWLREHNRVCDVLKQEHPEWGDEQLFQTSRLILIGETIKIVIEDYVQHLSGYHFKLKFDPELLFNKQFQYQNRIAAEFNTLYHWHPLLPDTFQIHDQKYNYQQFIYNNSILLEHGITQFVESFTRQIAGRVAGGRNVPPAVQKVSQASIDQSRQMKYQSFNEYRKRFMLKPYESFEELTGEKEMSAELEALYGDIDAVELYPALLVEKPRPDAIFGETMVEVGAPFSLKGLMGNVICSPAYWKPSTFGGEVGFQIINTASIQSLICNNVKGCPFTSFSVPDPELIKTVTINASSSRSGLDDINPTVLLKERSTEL
# Chain of PTGS1 (P22437 27-602): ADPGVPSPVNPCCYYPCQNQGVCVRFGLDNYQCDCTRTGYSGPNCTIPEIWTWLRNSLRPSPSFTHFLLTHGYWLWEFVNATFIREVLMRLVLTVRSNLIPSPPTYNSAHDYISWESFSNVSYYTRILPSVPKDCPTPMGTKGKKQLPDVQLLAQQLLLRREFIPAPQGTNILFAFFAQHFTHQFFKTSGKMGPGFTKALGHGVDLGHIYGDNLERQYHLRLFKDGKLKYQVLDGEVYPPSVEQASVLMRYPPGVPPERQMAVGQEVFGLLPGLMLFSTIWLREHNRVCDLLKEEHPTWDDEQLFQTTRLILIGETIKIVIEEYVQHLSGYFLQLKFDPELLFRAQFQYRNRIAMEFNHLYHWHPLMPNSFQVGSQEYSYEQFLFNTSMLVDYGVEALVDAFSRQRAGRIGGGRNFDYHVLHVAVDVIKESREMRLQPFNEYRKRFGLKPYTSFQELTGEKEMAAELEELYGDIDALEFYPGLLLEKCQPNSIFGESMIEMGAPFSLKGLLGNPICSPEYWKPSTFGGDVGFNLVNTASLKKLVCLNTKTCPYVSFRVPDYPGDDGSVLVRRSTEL
smiles,measurement,setting,value
CC(C(=O)O)c1ccc(-c2ccccc2)c(F)c1 (racemic) [(±)-flurbiprofen],competition of A-DA labeling of PTGS1,PTGS1,competitively blocked
"CCCCC/C=C\C/C=C\C/C=C\C/C=C\CCCC(=O)OC(CO)CO [2-AG, 2-arachidonoyl glycerol]",blockade of AEA-DA probe labeling of recombinant NUCB1 by lipids,NUCB1 [1],preferentially blocked
same,suppression of the NUCB1-FluoPol signal by lipids,"[2]; Fl-AEA 0.5 μM, NUCB1 1.0 μM",Concentration-dependent suppression
"CCCCC/C=C\C/C=C\C/C=C\C/C=C\CCCC(=O)O [AA, arachidonic acid]",blockade of AEA-DA probe labeling of recombinant NUCB1 by lipids,NUCB1 [1],preferentially blocked
same,competition of AEA-DA probe labeling of recombinant NENF,NENF,competitively blocked
same,suppression of FluoPol signal by competitive lipid,"[2]; 20 μM competitor, Fl-AEA 0.5 μM, NUCB1 1.0 μM",significantly suppressed
same,suppression of the NUCB1-FluoPol signal by lipids,"[2]; Fl-AEA 0.5 μM, NUCB1 1.0 μM",Concentration-dependent suppression
"CCCCC/C=C\C/C=C\C/C=C\C/C=C\CCCC(=O)NCCO [AEA, N-arachidonoyl ethanolamine]",blockade of AEA-DA probe labeling of recombinant NUCB1 by lipids,NUCB1 [1],preferentially blocked
same,suppression of the NUCB1-FluoPol signal by lipids,"[2]; Fl-AEA 0.5 μM, NUCB1 1.0 μM",Concentration-dependent suppression
same,competition of PTGR2 probe labeling,PTGR2,competed
same,competition of DHRS1 probe labeling,DHRS1,competed
O=C(/C=C/c1cccnc1)NCCCCC1CCN(C(=O)c2ccccc2)CC1 [FK-866],competition of probe-labeling of NAMPT,NAMPT,competed
same,competition of probe-labeling of ABCB1B,"ABCB1B; 25 μM, AEA-DA 5 μM, Neuro2a",competed
same,PMA-stimulated generation of PGE2,[3],no effect
same,PMA-stimulated generation of TXB2,[3],complete suppression
CCCCC/C=C\C/C=C\C/C=C\C/C=C\CCCC(=O)NCCCCCNC(=O)c1ccc(-c2c3ccc(=[N+](C)C)cc-3oc3cc(N(C)C)ccc23)c(C(=O)[O-])c1 [Fl-AEA],binding of probe to hNUCB1 (increase in FluoPol signal),[2],bound
CN1CCN(C(=O)c2c(-c3ccccc3)c3cc([N+](=O)[O-])ccc3n2C)CC1 [KML110],pIC50,[4],< 4.00
same,reductions in lipid probe enrichment of NUCB1,NUCB1 [5],3-5 fold
same,cellular concentrations of NAEs and NATs,Neuro2a cells [6],elevated
same,elevations in NAEs (targeted MRM),Neuro2a cells [6],elevations
same,pIC50,[7],< 4.00
same,pIC50,NUCB1 [8],5.02
same,conversion of exogenous AEA to PGF2α-EA,[9],suppress
CN1CCN(C(=O)c2[nH]c3ccc([N+](=O)[O-])cc3c2-c2ccccc2)CC1 [MJN228],pIC50,[4],< 4.00
same,selectivity for NUCB1 among ∼400 AEA-DA probe targets,"NUCB1 [5]; 10 μM, AEA-DA 5 μM",most competed protein
same,reductions in lipid probe enrichment of NUCB1,NUCB1 [5],3-5 fold
same,concentration inhibiting lipid probe binding to NUCB1 (as low as),NUCB1 [5],≤ 10 µM
same,concentration of near-maximal inhibition of lipid probe binding to NUCB1,NUCB1 [5],~25 µM
same,elevation of metabolites (NAEs and NATs) versus DMSO,Neuro2a cells [10],≥ 2 fold
same,reduction of signals of AEA-DA-labeled NUCB1 peptide (aa 53-68),NUCB1 (aa 53-68),> 5 fold
same,cellular concentrations of NAEs and NATs,Neuro2a cells [6],elevated
same,elevations in NAEs (targeted MRM),Neuro2a cells [6],elevations
same,pIC50,[7],< 4.00
same,disruption of other arachidonoyl probe-protein interactions,[11]; HEK293T cell lysates,did not appear to disrupt
same,pIC50,NUCB1 [8],5.48
same,conversion of exogenous AEA to PGF2α-EA,[9],suppress
O=C(Nc1cccnn1)N1CCC(=Cc2cccc(Oc3ccc(C(F)(F)F)cn3)c2)CC1 [PF-7845],cellular concentrations of NAEs and NATs,Neuro2a cells [6],elevated
"C=CC1=C(C)c2cc3[nH]c(cc4nc(cc5[nH]c(cc1n2)c(C)c5CCC(=O)O)C(CCC(=O)O)=C4C)c(C)c3C=C [Pp-IX, protoporphyrin IX]",competition of AEA-DA probe labeling of recombinant NENF,NENF,inhibited
C=CCN(C)CCCCCCOc1ccc(C(=O)c2ccc(Br)cc2)c(F)c1 [Ro 48-8071],competition of TMEM97,TMEM97; 5 μM drug,prominent off-targets
same,competition of LSS,LSS,fully competed
same,competition of EBP,EBP,prominent off-targets
same,blockade of AEA-DA probe labeling of recombinant TMEM97,[12],block
COc1cc2c(cc1OC)CN(CCc1ccc(NC(=O)c3cccc4c(=O)c5cccc(OC)c5[nH]c34)cc1)CC2 [elacridar],concentration blocking arachidonoyl probe labeling of TMEM97 (as low as),TMEM97,≤ 0.5 µM
same,concentration blocking arachidonoyl probe labeling of FECH (as low as),ferrochelatase (FECH),≤ 0.5 µM
same,concentration blocking arachidonoyl probe labeling of ABCB1B (as low as),ABCB1B,≤ 0.5 µM
same,blockade of AEA-DA probe labeling of recombinant TMEM97,[12],block
C=CC1=C(C)c2cc3[n-]c(cc4[n-]c(cc5nc(cc1n2)C(C)=C5C=C)c(C)c4CCC(=O)O)c(CCC(=O)O)c3C.[Cl-].[Fe+3] [hemin],competition of AEA-DA probe labeling of recombinant NENF,NENF,inhibited
same,effect on other AEA-DA-modified proteins detected by SDS-PAGE,[11]; NENF-transfected HEK293T lysates,unaffected
CS(=O)(=O)c1ccc(C2=C(c3ccccc3)C(=O)OC2)cc1 [rofecoxib],reduction in A-DA labeling of AKR1B8,[13],strong reductions
same,competition of A-DA labeling of PTGS2,PTGS2,disrupted
same,conversion of exogenous AEA to PGF2α-EA,[9],blocked
